One series deals with T1, FLT3 (Homo sapiens, UniProt P36888).
T1 sequence (P36888 27-993): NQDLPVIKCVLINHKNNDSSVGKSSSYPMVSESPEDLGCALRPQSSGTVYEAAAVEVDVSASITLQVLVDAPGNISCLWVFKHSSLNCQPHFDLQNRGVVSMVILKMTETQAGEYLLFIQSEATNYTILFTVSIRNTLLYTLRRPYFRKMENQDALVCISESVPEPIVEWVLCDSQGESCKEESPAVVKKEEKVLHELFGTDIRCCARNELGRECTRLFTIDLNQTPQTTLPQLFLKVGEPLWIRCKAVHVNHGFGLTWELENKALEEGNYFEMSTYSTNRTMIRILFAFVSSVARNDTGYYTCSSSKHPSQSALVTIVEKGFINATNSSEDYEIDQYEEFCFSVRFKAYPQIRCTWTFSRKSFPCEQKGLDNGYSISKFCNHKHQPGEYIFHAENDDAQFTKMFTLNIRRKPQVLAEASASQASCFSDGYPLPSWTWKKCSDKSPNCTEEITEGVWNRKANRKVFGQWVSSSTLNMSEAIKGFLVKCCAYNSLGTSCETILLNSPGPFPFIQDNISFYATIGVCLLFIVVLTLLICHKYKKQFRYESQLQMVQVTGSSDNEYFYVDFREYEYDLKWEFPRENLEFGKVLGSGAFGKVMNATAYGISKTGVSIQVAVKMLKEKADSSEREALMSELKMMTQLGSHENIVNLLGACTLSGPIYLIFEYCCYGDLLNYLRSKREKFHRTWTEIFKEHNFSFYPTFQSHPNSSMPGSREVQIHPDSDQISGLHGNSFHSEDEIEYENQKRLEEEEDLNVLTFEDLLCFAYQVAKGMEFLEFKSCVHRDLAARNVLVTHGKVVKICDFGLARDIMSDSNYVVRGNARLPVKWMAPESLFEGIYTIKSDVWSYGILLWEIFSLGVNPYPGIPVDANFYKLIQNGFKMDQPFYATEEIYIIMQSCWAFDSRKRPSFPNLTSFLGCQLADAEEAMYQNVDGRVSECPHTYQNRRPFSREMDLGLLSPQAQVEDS
In words: Plasma inhibitory activity. The format is cell-based. The method, boiled down:
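Ex vivo surrogate for in vivo FLT3 inhibition. Participant plasma was prepared from lithium-heparin whole blood collected at cycle 1 time points, including pre-dose troughs on days 8 and 15. It was tested on FLT3-ITD Molm14 cells, and P-FLT3 was expressed as a percentage of baseline. Drug concentration in the same samples was measured by mass spectrometry and paired with PIA values across QD and BID cohorts.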

Series [1] can be described thus: Pharmacokinetic analysis of plasma FF-10101 concentration in trial participants. The format is in vivo, human.
The test system of series [2] is relapsed and/or refractory AML. In words: Phase 1 dose escalation: response in patients with R/R AML. Format: in vivo, human.
Series [3] is classed as in vivo, human. The following applies: for Aspartate aminotransferase elevation, related TEAE / Creatine kinase increase, related TEAE / Diarrhea, related TEAE / Nausea, related TEAE: 54 participants.
The next series concerns AML. To be noted: cited from earlier work.
The next series deals with FLT3-TKD mutations. To be noted: cited from earlier work.
The mark [4] stands for this setting: 40 response-evaluable participants.
Setting [5] is: participants with history of FLT3-mutated AML at FLT3-inhibitory doses (150 mg QD, 225 mg QD, 50 mg BID, 75 mg BID).

Like-named read-outs stand apart in the source and are kept apart here. A value given as a limit tells only on which side of the number the result lay.

For the compound `CCCNc1nc(Nc2ccc(C#N)cc2)ncc1C#CCCCNC(=O)[C@H](C)N(C)C(=O)/C=C/CN(C)C` [FF-10101], on FLT3 (PIA, escalating doses), the “dose levels at which inhibition of P-FLT3 was most effective” value is 150 mg daily, 225 mg daily, 50 mg BID, and 75 mg BID. In addition, the “plasma concentration of FF-10101 associated with more complete inhibition (PIA)” value on FLT3 (cycle 1 plasma samples) is reported as greater than 100 ng/mL. Besides, the “FF-10101 concentration achieving maximal trough suppression of P-FLT3 activity” value on FLT3 (maximal trough suppression eg <5% of baseline) is greater than 200 ng/mL. The “effect of food on absorption” value in series [1] (after oral dosing) was “unaffected by food”. In series [1] (human, plasma, po), this compound had a half-life of roughly 10 h. Moreover, in series [2] (setting [4]), the “number of CR” value is 1, the “number of CRh” value came out at 1, the “number of CRp” value amounted to 2 and the “number of PR” value is given as 1. In series [2] (setting [4]), the “overall response rate (CR + CRh + CRp + PR)” value worked out at 12.5%. Further, in series [2] (setting [5]), the “number of CR” value worked out at 1, the “number of CRp” value came to 2 and the “number of PR” value came to 1. The “participants with DLT” value in series [3] (50 mg BID cohort, grade 3 maculopapular rash) is listed as 1 of 7. The “participants with DLTs” value in series [3] (100 mg BID cohort, 5 participants) is 2 participants. The “participants reporting at least 1 treatment emergent AE (TEAE)” value in series [3] (53 of 54 participants, all cohorts) is given as 98.1%. Moreover, the participants reporting diarrhea in series [3] (<100 mg/dose) was 21.2%. Further, in series [3] (All grades), the “Aspartate aminotransferase elevation, related TEAE” value is 14 (25.9) participants (%); the “Creatine kinase increase, related TEAE” value was 16 (29.6) participants (%); the “Diarrhea, related TEAE” value was 15 (27.8) participants (%); the “Nausea, related TEAE” value is 19 (35.2) participants (%). In series [3] (Grade 1-2), the “Aspartate aminotransferase elevation, related TEAE” value is recorded as 10 (18.5) participants (%); the “Creatine kinase increase, related TEAE” value is 11 (20.4) participants (%); the “Diarrhea, related TEAE” value is recorded as 13 (24.1) participants (%); the “Nausea, related TEAE” value is listed as 19 (35.2) participants (%). In series [3] (Grade ≥3), the “Aspartate aminotransferase elevation, related TEAE” value is 4 (7.4) participants (%); the “Creatine kinase increase, related TEAE” value was 5 (9.3) participants (%); the “Diarrhea, related TEAE” value is 2 (3.7) participants (%); the “Nausea, related TEAE” value is 0 (0) participants (%). In series [3] (all cohorts), the “participants with grade 3 diarrhea” value worked out at 4 participants. In addition, the “recommended phase 2 dose (RP2D)” value in series [3] (oral) was 75 mg BID. Further, the “maximum tolerated dose (MTD)” value in series [3] (oral, 28-day cycles) was 75 mg BID. Further, in series [3] (≥100 mg/dose (100 mg QD, 150 mg QD, 225 mg QD, 100 mg BID)), the “participants reporting grade 1-3 diarrhea” value is 76.2%.

Consider `CO[C@@H]1[C@H](N(C)C(=O)c2ccccc2)C[C@H]2O[C@]1(C)n1c3ccccc3c3c4c(c5c6ccccc6n2c5c31)C(=O)NC4` [Midostaurin], for which the single-agent activity entry in the series on AML was “no single-agent activity”.

As to `CNC(=O)c1cc(Oc2ccc(NC(=O)Nc3ccc(Cl)c(C(F)(F)F)c3)cc2)ccn1` [Sorafenib], the “activity against FLT3-TKD mutations” value in the series on FLT3-TKD mutations was “inactive”.

The record behind these values is paper PMC11131057 (Blood Advances, 2024).
